From ChEMBL document CHEMBL1671773, “Benzoquinazoline derivatives as new agents affecting DNA processing” (Bioorg Med Chem, 2011)
Calls of active or inactive are those of the source. The calls are words filed in the database; no cut-off is given here.

Tests used:
HL-60 = assay: Growth inhibition in human HL60 cells after 72 hrs by trypan blue assay; format: functional, cell-based; settings: HL-60, 72 h
Procedure, shortened: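 HL-60 cells were grown in RPMI 1640 with 15% heat-inactivated FCS and antibiotics at 37 °C under 5% CO2. 4 × 10⁴ cells per well were seeded, and after 24 h test agents were added to complete medium for 72 h. Viability was read by trypan blue. IC50 is the concentration giving 50% reduction in cell number versus control cultures.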

A-431 = assay: Growth inhibition in human A431 cells after 72 hrs by trypan blue assay; format: functional, cell-based; settings: A-431, 72 h
Procedure, shortened: (§1)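 HeLa (F-12 medium) and A431 (D-MEM) cells were grown with 10% heat-inactivated FCS and antibiotics at 37 °C under 5% CO2. 4 × 10⁴ cells per well were seeded for 24 h, then medium was replaced with fresh medium containing test agents for 72 h. Viability was read by trypan blue. IC50 is the concentration halving cell number versus control.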

HeLa [1] = assay: Growth inhibition in human HeLa cells after 72 hrs by trypan blue assay; format: functional, cell-based; procedure, shortened: as §1
Nucleic Acid [2] = assay: Stabilization of supercoiled pBR322 DNA-human recombinant topoisomerase 2 complex assessed as linear DNA formation at 8 uM after 60 mins; format: nucleic-acid assay; settings: Escherichia coli
Nucleic Acid [3] = assay: Binding affinity to Salmon testes DNA assessed as drug-DNA complex formation at drug/DNA ratio 0.08 by linear flow dichroism method; format: nucleic-acid assay; settings: Salmonidae
Nucleic Acid [4] = assay: Induction of Escherichia coli supercoiled pBR322 DNA cleavage at 50 uM after 60mins by gel electrophoresis; format: nucleic-acid assay
Nucleic Acid [5] = assay: Induction of Escherichia coli supercoiled pBR322 DNA cleavage after 60mins by gel electrophoresis; format: nucleic-acid assay
Nucleic Acid [6] = assay: Stabilization of supercoiled pBR322 DNA-human recombinant topoisomerase 2 complex assessed as linear DNA formation at 10 to 100 uM after 60 mins; format: nucleic-acid assay; settings: Escherichia coli
HeLa [7] = assay: Induction of apoptosis in human HeLa cells assessed as induction of DNA fragmentation at 200 uM after 24 hrs using ethidium bromide staining by agarose gel electrophoresis; format: functional, cell-based
Procedure, shortened: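 HeLa cells (5 × 10⁵) were preincubated 24 h at 37 °C, then medium was replaced with fresh medium containing test agent; controls received solvent alone. After 24 h, nuclear DNA was extracted and dissolved in TE buffer (10 mM Tris pH 8, 1 mM EDTA). Fragmentation was examined on a 1% agarose gel.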

Nucleic Acid [8] = assay: Binding affinity to Salmon testes DNA assessed as drug-DNA complex formation at drug/DNA ratio 0.16 by linear flow dichroism method; format: nucleic-acid assay; settings: Salmonidae
[9] = target: DNA topoisomerase 2-alpha (Homo sapiens) (UniProt P11388); assay: Inhibition of human recombinant topoisomerase 2-mediated relaxation of supercoiled pBR322 DNA upt0 100 uM after 60 mins by agarose gel electrophoresis
Procedure, shortened: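 Supercoiled pBR322 (0.25 µg) was incubated with 1 U topoisomerase II plus compounds for 60 min at 37 °C in 20 µL. The reaction was stopped with SDS stop buffer and 50 µg/mL proteinase K for 30 min at 37 °C. Products were run on a 1% agarose gel at room temperature, then stained with 1 µg/mL ethidium bromide and imaged under UV.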

Sequence of DNA topoisomerase 2-alpha (Homo sapiens) (P11388 whole entry): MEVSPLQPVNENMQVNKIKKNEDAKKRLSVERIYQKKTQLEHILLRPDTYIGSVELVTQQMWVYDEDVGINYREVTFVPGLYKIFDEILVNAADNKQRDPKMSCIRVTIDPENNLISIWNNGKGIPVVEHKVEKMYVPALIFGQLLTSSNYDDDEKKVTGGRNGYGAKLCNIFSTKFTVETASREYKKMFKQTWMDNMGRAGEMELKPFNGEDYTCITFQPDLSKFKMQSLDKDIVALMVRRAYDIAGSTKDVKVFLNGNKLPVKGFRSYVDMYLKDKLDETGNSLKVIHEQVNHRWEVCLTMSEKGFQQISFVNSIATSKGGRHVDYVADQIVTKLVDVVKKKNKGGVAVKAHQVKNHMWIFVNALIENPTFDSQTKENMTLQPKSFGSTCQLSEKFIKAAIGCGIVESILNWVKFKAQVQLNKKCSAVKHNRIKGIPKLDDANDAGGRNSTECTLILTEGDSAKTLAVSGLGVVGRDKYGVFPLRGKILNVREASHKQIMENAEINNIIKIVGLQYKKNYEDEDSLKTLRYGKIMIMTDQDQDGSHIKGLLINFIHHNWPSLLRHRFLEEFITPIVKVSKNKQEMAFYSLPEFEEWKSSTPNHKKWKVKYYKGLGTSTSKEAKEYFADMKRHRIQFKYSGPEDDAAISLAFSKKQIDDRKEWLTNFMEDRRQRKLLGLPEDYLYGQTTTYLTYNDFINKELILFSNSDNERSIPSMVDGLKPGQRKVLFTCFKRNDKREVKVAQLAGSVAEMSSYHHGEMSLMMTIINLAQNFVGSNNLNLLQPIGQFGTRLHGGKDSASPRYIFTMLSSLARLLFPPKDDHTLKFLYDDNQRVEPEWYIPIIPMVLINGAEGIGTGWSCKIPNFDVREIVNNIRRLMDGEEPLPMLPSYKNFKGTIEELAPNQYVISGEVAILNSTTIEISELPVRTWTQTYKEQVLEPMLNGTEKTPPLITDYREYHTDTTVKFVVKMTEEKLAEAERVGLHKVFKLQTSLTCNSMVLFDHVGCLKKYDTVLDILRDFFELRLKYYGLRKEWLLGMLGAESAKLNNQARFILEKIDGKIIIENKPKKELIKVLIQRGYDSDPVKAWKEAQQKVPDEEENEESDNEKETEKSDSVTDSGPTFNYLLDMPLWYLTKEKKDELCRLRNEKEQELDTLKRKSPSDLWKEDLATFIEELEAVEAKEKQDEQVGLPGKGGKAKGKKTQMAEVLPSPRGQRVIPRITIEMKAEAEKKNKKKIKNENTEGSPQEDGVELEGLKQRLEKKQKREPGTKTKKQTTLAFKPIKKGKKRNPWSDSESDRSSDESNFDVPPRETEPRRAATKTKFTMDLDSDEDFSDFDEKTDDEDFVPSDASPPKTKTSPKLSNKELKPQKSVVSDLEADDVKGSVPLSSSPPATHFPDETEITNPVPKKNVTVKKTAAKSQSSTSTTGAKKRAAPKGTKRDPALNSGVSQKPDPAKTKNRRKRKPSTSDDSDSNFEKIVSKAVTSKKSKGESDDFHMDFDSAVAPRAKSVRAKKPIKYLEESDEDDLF

Row | Structure (SMILES) | IC50 (HL-60) [µM] | IC50 (A-431) [µM] | IC50 (HeLa [1]) [µM] | Activity (Nucleic Acid [2]) | Activity (Nucleic Acid [3]) | inhibition (Nucleic Acid [4]) | inhibition (Nucleic Acid [5]) | Activity (Nucleic Acid [6]) | Activity (HeLa [7]) | Activity (Nucleic Acid [8]) | inhibition [9]
1 | CS(=O)(=O)Nc1ccc(Nc2cc3cncnc3c3ccccc23)cc1 | 26.5 | 57.7 | > 100 | – | – | – | – | – | – | – | –
2 | COc1cc(NS(C)(=O)=O)ccc1Nc1cc2ncncc2c2ccccc12 | 30.7 | 77.7 | > 100 | – | – | – | – | – | – | – | –
3 | CS(=O)(=O)Nc1ccc(Nc2cc3ncncc3c3ccccc23)cc1 | > 100 | > 100 | > 100 | – | – | – | – | – | – | – | –
4 | COc1cc(NS(C)(=O)=O)ccc1Nc1c2ccccc2nc2ccccc12 [AMSACRINE] | 0.006 | 0.17 | 0.012 | Active | – | – | – | – | – | – | –
5 | COc1cc(NS(C)(=O)=O)ccc1Nc1cc2cncnc2c2ccccc12 | 26.9 | > 100 | > 100 | – | – | – | – | – | – | – | –
6 | Cc1c2ccncc2c(C)c2c1[nH]c1ccccc12 [ELLIPTECINE] | 0.64 | 0.47 | 0.31 | – | – | – | – | – | – | – | –
7 | CN(C)CCNc1cc2cncnc2c2ccccc12 | 10.8 | 3.6 | 15.7 | – | Active | Dose-dependent effect | Active | Active | Active | – | –
8 | CN(C)CCNc1cc2ncncc2c2ccccc12 | 4.3 | 4.3 | 23.2 | – | Active | Dose-dependent effect | Active | Active | Active | – | –
9 | CN(C)CCNc1ncnc2c1ccc1ccccc12 | 61.6 | 50.5 | > 100 | – | Active | – | – | – | – | Active | inactive
